Tests used:
[1] = species on record: Homo sapiens; test: Selectivity for human recombinant glucagon receptor over human GLP1R
[2] = Oral bioavailability in fasted Sprague-Dawley rat at 3.9 mg/kg by HTLC-MS/MS analysis; type: ADME, organism-based; conditions: in vivo
How it was run: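 Separate intravenous and peroral dosing arms per compound, with plasma concentration followed against time. Oral bioavailability (F_po) is reported per compound together with the intravenous half-life and clearance. The dose used for each arm is listed per compound.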

[3] = species on record: Homo sapiens; test: Selectivity ratio of IC50 for human recombinant glucagon receptor to IC50 for human recombinant GIPR
How it was run: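 Competition binding of compounds to recombinant human glucagon and GIP receptors on BHK cell membranes, run in parallel as a scintillation proximity assay and, for selected compounds, as a membrane filtration assay.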

[4] = Cmax in fasted Sprague-Dawley rat at 1.9 mg/kg, iv and 3.9 mg/kg, po by HTLC-MS/MS analysis; type: ADME, organism-based; conditions: in vivo
How it was run: (§1)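 Rats were dosed intravenously and perorally in separate arms, and plasma concentration-time profiles were obtained. Half-life was taken from the iv arm. Clearance, oral bioavailability, Cmax and Tmax were derived from the profiles.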

[5] = Tmax in fasted Sprague-Dawley rat at 1.9 mg/kg, iv and 3.9 mg/kg, po by HTLC-MS/MS analysis; type: ADME, organism-based; conditions: in vivo
How it was run: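 Plasma concentration–time profiles were recorded after separate intravenous and peroral dosing at the per-compound doses listed. T_max is reported in min alongside C_max (ng/mL), intravenous half-life and clearance ((mL/min)/kg).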

[6] = Clearance in fasted Sprague-Dawley rat at 1.9 mg/kg, iv and 3.9 mg/kg, po by HTLC-MS/MS analysis; type: ADME, organism-based; conditions: in vivo; how it was run: as §1
[7] = Half life in fasted Sprague-Dawley rat plasma at 1.9 mg/kg, iv by HTLC-MS/MS analysis; type: ADME, organism-based; parameters: dose 1.9 mg/kg, route intravenous; how it was run: as §1
[8] = molecular target: T1, Gastric inhibitory polypeptide receptor (Homo sapiens, UniProt P48546); test: Displacement of [125I]porcine GIP from human recombinant GIPR receptor expressed in BHK cells by scintillation proximity assay; type: cell-based
T1 sequence (P48546 whole entry): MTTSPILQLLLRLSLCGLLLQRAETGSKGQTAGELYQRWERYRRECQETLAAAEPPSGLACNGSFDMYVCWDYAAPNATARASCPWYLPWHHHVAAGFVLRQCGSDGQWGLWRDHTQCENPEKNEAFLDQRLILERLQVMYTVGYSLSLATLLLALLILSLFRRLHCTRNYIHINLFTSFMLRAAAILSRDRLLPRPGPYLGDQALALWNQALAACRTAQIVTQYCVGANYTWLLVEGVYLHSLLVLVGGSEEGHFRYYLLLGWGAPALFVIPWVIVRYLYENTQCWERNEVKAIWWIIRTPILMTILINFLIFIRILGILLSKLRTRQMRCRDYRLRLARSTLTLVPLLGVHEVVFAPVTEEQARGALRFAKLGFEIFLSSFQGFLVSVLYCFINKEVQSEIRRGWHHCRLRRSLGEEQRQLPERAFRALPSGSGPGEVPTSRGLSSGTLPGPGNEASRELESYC

[9] = molecular target: Glucagon receptor (Homo sapiens, UniProt P47871); test: Displacement of [125I]porcine glucagon from human recombinant glucagon receptor expressed in BHK cells by scintillation proximity assay; type: cell-based
Glucagon receptor, sequence (P47871 whole entry): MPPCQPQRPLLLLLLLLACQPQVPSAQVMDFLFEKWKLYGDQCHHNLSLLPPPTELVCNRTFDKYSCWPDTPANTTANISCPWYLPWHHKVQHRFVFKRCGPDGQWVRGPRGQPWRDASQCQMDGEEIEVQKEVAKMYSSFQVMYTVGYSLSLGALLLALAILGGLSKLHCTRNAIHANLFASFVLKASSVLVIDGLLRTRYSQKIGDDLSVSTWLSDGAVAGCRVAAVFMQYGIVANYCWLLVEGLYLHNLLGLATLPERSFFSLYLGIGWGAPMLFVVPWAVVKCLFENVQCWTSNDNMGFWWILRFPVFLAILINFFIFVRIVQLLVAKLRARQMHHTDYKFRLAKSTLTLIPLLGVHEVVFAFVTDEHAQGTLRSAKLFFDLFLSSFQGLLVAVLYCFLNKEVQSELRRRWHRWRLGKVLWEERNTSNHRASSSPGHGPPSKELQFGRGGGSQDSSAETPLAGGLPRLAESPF

O=C(O)CCNC(=O)c1ccc(CN(c2ccc(C3=CCCCC3)cc2)c2nc(-c3ccc(C(F)(F)F)cc3)cs2)cc1
fold change (FC) [1]: > 50
bioavailability [2]: 3%
fold change (FC) [3]: 5
Cmax [4]: 36 ng/mL
Tmax [5]: 30 min
clearance [6]: 44 mL/min/kg
half-life [7]: 35 min
IC50 [8]: 368 nM
IC50 [9]: 48 nM

Reference: ChEMBL document CHEMBL1138494, “Human glucagon receptor antagonists with thiazole cores. A novel series with superior pharmacokinetic properties” (J Med Chem, 2009)
